Experimental data as given in ChEMBL document CHEMBL4052819 (2017).
In brackets after ≈: the same amount, converted by molar mass. Activity calls are given as the source filed them. The rule behind the calls is not given here. Non-standard residues stand in square brackets, D forms with d. Residues, ends and D or L forms follow the SMILES beside them. *: point of attachment. Cha = N[C@@H](CC1CCCCC1)C(=O)O; Heptanoyl = CCCCCCC(=O)*; Dab = NCC[C@H](N)C(=O)O

How the values were obtained:
Acinetobacter baumannii [1] = test: Potentiation of vancomycin-mediated antibacterial activity against Acinetobacter baumannii ATCC 19606 assessed as decrease in vancomycin MIC at 4 ug/ml by checkerboard method relative to control; format: functional, ATCC 19606 = CIP 70.34 = JCM 6841
Klebsiella pneumoniae [2] = test: Potentiation of rifampicin-mediated antibacterial activity against Klebsiella pneumoniae ATCC 13883 assessed as rifampicin MIC at 2 ug/ml by checkerboard method (reference value: 16 ug/ml); format: functional
Escherichia coli [3] = test: Antibacterial activity against Escherichia coli ATCC 25922 in presence of 100% serum measured immediately post compound addition in serum by broth microdilution method; format: functional
Outline: (§1)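 Serum stability: compound added to 100% human serum at final 64 μg/mL, held at 37 °C, sampled at 0, 6, 12 and 24 h. […] Residual activity compared with untreated control.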

Staphylococcus aureus [4] = test: Antibacterial activity against Staphylococcus aureus ATCC 29213 after 18 to 20 hrs by broth microdilution method; format: functional
Outline: (§2)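 Broth microdilution in tryptic soy broth: 2-fold dilutions mixed 1:1 with ~1.5 × 10^5 CFU/mL inoculum, final 0.5–32 μg/mL; 37 °C, 18–20 h. MIC taken as lowest concentration giving no visible growth. At least three independent experiments, one replicate each.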

Pseudomonas aeruginosa [5] = test: Bactericidal activity against Pseudomonas aeruginosa ATCC 27853; format: functional; conditions: read-out: MBC99.9
Outline: (§3)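 MBC from MIC plates at end point: 50 μL from each well with no visible growth plated on tryptic soy agar and counted. MBC taken as lowest concentration giving ≥99.9% fall in viable count relative to initial inoculum. Three independent experiments, one replicate each.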

Klebsiella pneumoniae [6] = test: Potentiation of erythromycin-mediated antibacterial activity against Klebsiella pneumoniae ATCC 13883 assessed as decrease in erythromycin MIC at 4 ug/ml by checkerboard method relative to control; format: functional
Escherichia coli [7] = test: Antibacterial activity against Escherichia coli ATCC 25922 in presence of 100% serum after 24 hrs by broth microdilution method; format: functional; conditions: ATCC 25922, 24 h; outline: as §1
Escherichia coli [8] = test: Antibacterial activity against Escherichia coli ATCC 25922 after 18 to 20 hrs in presence of 95% serum by broth microdilution method; format: functional
Outline: (§4)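 Same microdilution with human serum as medium: compound 2-fold diluted in 100% serum, mixed 1:1 with 90% serum holding ~1.5 × 10^5 CFU/mL, giving 95% serum and final 0.5–64 μg/mL. MIC read as no visible growth after incubation as for the broth test.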

Klebsiella pneumoniae [9] = test: Potentiation of rifampicin-mediated antibacterial activity against Klebsiella pneumoniae ATCC 13883 assessed as decrease in rifampicin MIC at 2 ug/ml by checkerboard method relative to control; format: functional
Klebsiella pneumoniae [10] = test: Potentiation of vancomycin-mediated antibacterial activity against Klebsiella pneumoniae ATCC 13883 assessed as decrease in vancomycin MIC at 4 ug/ml by checkerboard method relative to control; format: functional
Acinetobacter baumannii [11] = test: Potentiation of rifampicin-mediated antibacterial activity against Acinetobacter baumannii ATCC 19606 assessed as rifampicin MIC at 2 ug/ml by checkerboard method (reference value: 16 ug/ml); format: functional; conditions: ATCC 19606 = CIP 70.34 = JCM 6841
Acinetobacter baumannii [12] = test: Potentiation of clarithromycin-mediated antibacterial activity against Acinetobacter baumannii ATCC 19606 assessed as decrease in clarithromycin MIC at 4 ug/ml by checkerboard method relative to control; format: functional, ATCC 19606 = CIP 70.34 = JCM 6841
Klebsiella pneumoniae [13] = test: Potentiation of clarithromycin-mediated antibacterial activity against Klebsiella pneumoniae ATCC 13883 assessed as decrease in clarithromycin MIC at 4 ug/ml by checkerboard method relative to control; format: functional
Acinetobacter baumannii [14] = test: Potentiation of erythromycin-mediated antibacterial activity against Acinetobacter baumannii ATCC 19606 assessed as decrease in erythromycin MIC at 4 ug/ml by checkerboard method relative to control; format: functional, ATCC 19606 = CIP 70.34 = JCM 6841
Escherichia coli [15] = test: Antibacterial activity against Escherichia coli ATCC 25922 in presence of 100% serum after 12 hrs by broth microdilution method; format: functional; conditions: ATCC 25922, 12 h; outline: as §1
Klebsiella pneumoniae [16] = test: Potentiation of ampicillin-mediated antibacterial activity against Klebsiella pneumoniae ATCC 13883 assessed as decrease in ampicillin MIC at 4 ug/ml by checkerboard method relative to control; format: functional
Acinetobacter baumannii [17] = test: Potentiation of rifampicin-mediated antibacterial activity against Acinetobacter baumannii ATCC 19606 assessed as decrease in rifampicin MIC at 4 ug/ml by checkerboard method relative to control; format: functional, ATCC 19606 = CIP 70.34 = JCM 6841
Staphylococcus aureus [18] = test: Antibacterial activity against Staphylococcus aureus ATCC 29213 after 18 to 20 hrs in presence of 95% serum by broth microdilution method; format: functional; outline: as §4
Acinetobacter baumannii [19] = test: Antibacterial activity against Acinetobacter baumannii ATCC 19606 after 18 to 20 hrs by broth microdilution method; format: functional; conditions: ATCC 19606 = CIP 70.34 = JCM 6841
Escherichia coli [20] = test: Antibacterial activity against Escherichia coli ATCC 25922 in presence of 100% serum after 6 hrs by broth microdilution method; format: functional; conditions: ATCC 25922, 6 h; outline: as §1
Acinetobacter baumannii [21] = test: Potentiation of ampicillin-mediated antibacterial activity against Acinetobacter baumannii ATCC 19606 assessed as decrease in ampicillin MIC at 4 ug/ml by checkerboard method relative to control; format: functional, ATCC 19606 = CIP 70.34 = JCM 6841
Escherichia coli [22] = test: Antibacterial activity against Escherichia coli ATCC 25922 after 18 to 20 hrs by broth microdilution method; format: functional; outline: as §2
Pseudomonas aeruginosa [23] = test: Antibacterial activity against Pseudomonas aeruginosa ATCC 27853 after 18 to 20 hrs by broth microdilution method; format: functional; outline: as §2
Staphylococcus aureus [24] = test: Antibacterial activity against methicillin-resistant Staphylococcus aureus ATCC 43300 after 18 to 20 hrs by broth microdilution method; format: functional
Outline: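 Broth microdilution in tryptic soy broth: 2-fold dilutions mixed 1:1 with ~1.5 × 10^5 CFU/mL bacterial suspension in TSB, final 0.5–32 μg/mL, 37 °C for 18–20 h. MIC = lowest concentration with no visible growth. At least three independent experiments, one replicate each.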

Klebsiella pneumoniae [25] = test: Antibacterial activity against Klebsiella pneumoniae ATCC 13883 after 18 to 20 hrs by broth microdilution method; format: functional
Enterococcus faecium [26] = test: Antibacterial activity against Enterococcus faecium ATCC 19434 after 18 to 20 hrs by broth microdilution method; format: functional; outline: as §2
Pseudomonas aeruginosa [27] = test: Bactericidal activity against Pseudomonas aeruginosa ATCC 27853 after 60 mins in presence of LPS; format: functional
Outline: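 P. aeruginosa at ~10^6 CFU/mL in TSB with E. coli O111:B4 LPS (final 10, 25, 50 or 100 μg/mL), then compound at final 16 μg/mL. Incubated 37 °C, 200 rpm, 60 min; survivors counted on TSA. Three independent experiments, one replicate each.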

Staphylococcus aureus [28] = test: Bactericidal activity against Staphylococcus aureus ATCC 29213; format: functional; conditions: read-out: MBC99.9; outline: as §3
Enterococcus faecium [29] = test: Bactericidal activity against Enterococcus faecium ATCC 19434; format: functional; conditions: read-out: MBC99.9; outline: as §3
Escherichia coli [30] = test: Bactericidal activity against Escherichia coli ATCC 25922; format: functional; conditions: read-out: MBC99.9; outline: as §3
Acinetobacter baumannii [31] = test: Bactericidal activity against Acinetobacter baumannii ATCC 19606; format: functional; conditions: ATCC 19606 = CIP 70.34 = JCM 6841, read-out: MBC99.9; outline: as §3
Klebsiella pneumoniae [32] = test: Bactericidal activity against Klebsiella pneumoniae ATCC 13883; format: functional; conditions: read-out: MBC99.9; outline: as §3
Staphylococcus aureus [33] = test: Bactericidal activity against methicillin-resistant Staphylococcus aureus ATCC 43300; format: functional; conditions: read-out: MBC99.9
Outline: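 MBC taken at the end of the MIC test: 50 μL from each well without visible growth plated on tryptic soy agar. MBC = lowest concentration giving ≥99.9% reduction in viable cells relative to the initial inoculum. Three independent experiments, one replicate each.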

CC[C@H](C)[C@H](NC(=O)[C@H](CCN)NC(=O)[C@@H](N)CC1CCCCC1)C(=O)N[C@@H](CCN)C(=O)N[C@H](Cc1ccccc1)C(=O)N[C@@H](CC(C)C)C(=O)N[C@@H](CCN)C(=O)N[C@@H](C(=O)N[C@@H](CC(C)C)C(=O)N[C@@H](CO)C(N)=O)C(C)C (H-[Cha][Dab]I[Dab][dF]L[Dab][dV]LS-NH2)
fold change (FC) (Acinetobacter baumannii [1]): 32 - 64
MIC (Klebsiella pneumoniae [2]): 3.9 ng/mL
MIC (Escherichia coli [3]): 1 to 2 µg/mL
MIC (Staphylococcus aureus [4]): > 32 µg/mL
MBC (Pseudomonas aeruginosa [5]): 16 to 32 µg/mL (≈ 14 to 28 µM)
fold change (FC) (Klebsiella pneumoniae [6]): 512
MIC (Escherichia coli [7]): > 32 µg/mL
MIC (Escherichia coli [8]): 2 µg/mL
fold change (FC) (Klebsiella pneumoniae [9]): >=8192
fold change (FC) (Klebsiella pneumoniae [10]): 1
MIC (Acinetobacter baumannii [11]): 3.9 to 7.8 ng/mL
fold change (FC) (Acinetobacter baumannii [12]): 2048
fold change (FC) (Klebsiella pneumoniae [13]): 2048 - 4096
fold change (FC) (Acinetobacter baumannii [14]): 64
MIC (Escherichia coli [15]): > 32 µg/mL
fold change (FC) (Klebsiella pneumoniae [16]): 1
fold change (FC) (Acinetobacter baumannii [17]): 4096
MIC (Staphylococcus aureus [18]): > 64 µg/mL
MIC (Acinetobacter baumannii [19]): ≥ 32 µg/mL
MIC (Escherichia coli [20]): > 32 µg/mL
fold change (FC) (Acinetobacter baumannii [21]): 2 - 4
MIC (Escherichia coli [22]): 4 to 8 µg/mL (≈ 3.5 to 7 µM)
MIC (Pseudomonas aeruginosa [23]): 2 to 8 µg/mL (≈ 1.75 to 7 µM)
MIC (Staphylococcus aureus [24]): 32 µg/mL (≈ 28 µM)
MIC (Klebsiella pneumoniae [25]): 32 µg/mL (≈ 28 µM)
MIC (Enterococcus faecium [26]): > 32 µg/mL

CCCCCCC(=O)N[C@@H](CCN)C(=O)N[C@@H](Cc1ccccc1)C(=O)N[C@@H](CCN)C(=O)N[C@H](Cc1ccccc1)C(=O)N[C@@H](CC(C)C)C(=O)N[C@@H](CCN)C(=O)N[C@H](CC(C)C)C(=O)N[C@@H](Cc1ccccc1)C(=O)N[C@@H](CO)C(N)=O (Heptanoyl-[Dab]F[Dab][dF]L[Dab][dL]FS-NH2)
Activity (Pseudomonas aeruginosa [27]): inactive
MIC (Staphylococcus aureus [4]): 8 µg/mL (≈ 6.75 µM)
MBC (Staphylococcus aureus [28]): 8 to 32 µg/mL (≈ 6.75 to 27 µM)
MBC (Pseudomonas aeruginosa [5]): 4 µg/mL (≈ 3.38 µM)
MBC (Enterococcus faecium [29]): 16 µg/mL (≈ 13.5 µM)
MIC (Escherichia coli [8]): 32 µg/mL
MBC (Escherichia coli [30]): 8 to 16 µg/mL (≈ 6.75 to 13.5 µM)
MBC (Acinetobacter baumannii [31]): 4 µg/mL (≈ 3.38 µM)
MIC (Staphylococcus aureus [18]): 32 to 64 µg/mL
MIC (Acinetobacter baumannii [19]): 2 to 4 µg/mL (≈ 1.69 to 3.38 µM)
MIC (Escherichia coli [22]): 0.5 to 2 µg/mL (≈ 0.422 to 1.69 µM)
MIC (Pseudomonas aeruginosa [23]): 1 to 2 µg/mL (≈ 0.844 to 1.69 µM)
MBC (Klebsiella pneumoniae [32]): 2 µg/mL (≈ 1.69 µM)
MIC (Staphylococcus aureus [24]): 8 µg/mL (≈ 6.75 µM)
MBC (Staphylococcus aureus [33]): 8 to 16 µg/mL (≈ 6.75 to 13.5 µM)
MIC (Klebsiella pneumoniae [25]): 1 µg/mL (≈ 0.844 µM)
MIC (Enterococcus faecium [26]): 8 µg/mL (≈ 6.75 µM)
